The values that follow come from ChEMBL document CHEMBL1157068, “Crossbyanols A-D, toxic brominated polyphenyl ethers from the Hawai'ian bloom-forming Cyanobacterium Leptolyngbya crossbyana” (J Nat Prod, 2010).

In brackets after ≈: the same amount, converted by molar mass. Activity calls are given as the source filed them. The calls are words filed in the database; no cut-off is given here.

The subject of data set [1] is Neuro2a. The data set can be described thus: Inhibition of voltage-gated sodium channel in mouse Neuro2a cells at 20 ug/ml after 24 hrs by MTT assay. Format: cell-based. For orientation: Tetrazolium dyes change colour on reduction, which living cells bring about.
Data set [2] concerns Neuro2a. The data set can be described thus: Activation of voltage-gated sodium channel in mouse Neuro2a cells at 20 ug/ml after 16 hrs by MTT assay. Format: cell-based. The procedure, abridged: (§1)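 Neuro2a cells plated at 3.0×10^5 cells/mL in RPMI 1640 with 10% FBS and 1% pen/strep, 200 µL/well, recovered overnight (37 °C, 5% CO2). DMSO stocks (10 mg/mL) diluted in serum-free RPMI to a final 20 µg/mL. Bottom half of plate got 5 mM ouabain plus 150 µM veratridine in PBS/5 mM HCl; top half PBS/HCl only for general toxicity. Brevetoxin-2 positive control. MTT after ~16 h, read at 570/630 nm.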

The test system of another data set is Staphylococcus aureus. The data set can be described thus: Antibacterial activity against methicillin-resistant Staphylococcus aureus after 24 hrs by optical density method. The class given is functional. The procedure, abridged:
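MRSA grown on GYT medium for 24 h at 37 °C, then inoculated into GYT medium containing serial dilutions of compound and incubated 24 h at 37 °C. Growth read as optical density at 600 nm. MIC taken as the lowest concentration inhibiting bacterial growth.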

The subject of a further data set is NCI-H460. As to the kind of experiment: Cytotoxicity against human H460 cells after 48 hrs by MTT assay. The class given is functional, cell-based. In a few lines: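 H-460 cells at 3.33×10^4 cells/mL in RPMI 1640 with FBS and 1% pen/strep, 180 µL/well, recovered overnight (37 °C, 5% CO2). DMSO stocks (10 mg/mL) diluted in serum-free RPMI to final 30 or 3 µg/mL; serum-free medium as negative control. ~48 h incubation, then MTT, absorbance read at 570 and 630 nm.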

For another data set, the system named is Artemia salina. The data set can be described thus: Toxicity in Artemia salina after 24 hrs. Format: organism-based. The procedure, abridged:
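Artemia salina eggs hatched over 24 h; about 20 nauplii in ~0.5 mL seawater added per well holding sample in 50 µL EtOH plus 4.5 mL artificial seawater. Final concentrations 1, 5 and 25 ppm, controls and samples in triplicate. Live and dead counted after 24 h at 28 °C.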

Data set [3] in a line: Activation of voltage-gated sodium channel in mouse Neuro2a cells after 16 hrs by MTT assay. The class given is cell-based. The note with it: N2a. In a few lines:
as §1

As for `O=S(=O)(O)Oc1ccc(Oc2c(Br)cc(Oc3ccc(O)c(Br)c3)cc2Oc2ccc(Br)cc2Br)c(Br)c1Oc1ccc(Br)cc1Br`, the inhibition entry in the data set on Neuro2a [1] is “inactive”. The result in the data set on Neuro2a [2], with Staphylococcus aureus and in the data set with NCI-H460 was inactive.
As for `O=S(=O)(O)Oc1ccc(Oc2cc(Br)c(Oc3ccc(O)c(Oc4ccc(Br)cc4Br)c3Br)c(Oc3ccc(Br)cc3Br)c2)cc1Br`, the inhibition entry in the data set on Neuro2a [1] is “inactive”. For the same compound, the outcome with Neuro2a [2], with Staphylococcus aureus and in the data set with NCI-H460 was inactive.
Regarding `Oc1ccc(Oc2cc(Br)c(Oc3ccc(O)c(Oc4ccc(Br)cc4Br)c3Br)c(Oc3ccc(Br)cc3Br)c2)cc1Br` [CROSSBYANOL A], the inhibition entry in the data set on Neuro2a [1] is “inactive”. Moreover, in the data set on Staphylococcus aureus, the result was inactive. Moreover, the Activity entry in the data set on Artemia salina (artemia salina, in vivo, 24 h) was “Non-toxic”. For the same compound, the IC50 came out at 20 µg/mL (≈ 19.4 µM) in data set [3] and 30 µg/mL (≈ 29.1 µM) in the data set with NCI-H460 (NCI-H460, 48 h).
Take `O=S(=O)(O)Oc1ccc(Oc2cc(Br)c(Oc3ccc(OS(=O)(=O)O)c(Oc4ccc(Br)cc4Br)c3Br)c(Oc3ccc(Br)cc3Br)c2)cc1Br` [CROSSBYANOL B]: in the data set with Neuro2a [1], the inhibition entry was “inactive”. Besides, the result in the data set on Neuro2a [2] and in the data set on NCI-H460 was inactive. In addition, the lowest concentration to inhibit growth in the data set on Staphylococcus aureus (MIC) was 2 µg/mL (≈ 1.68 µM). This compound registered an IC50 in the data set with Artemia salina of 2.8 ppm.
